Source: ChEMBL document CHEMBL1157559, “Synthesis and biological evaluation of novel pyrazolyl-2,4-thiazolidinediones as anti-inflammatory and neuroprotective agents” (Bioorg Med Chem, 2010)
pEC50, pIC50: −log10 of the molar value. Activity calls are given as the source filed them. The calls are words filed in the database; no cut-off is given here.

Experiments:
[1] = Acute toxicity in po dosed Swiss albino mouse after 24 hrs; format: organism-based; details: in vivo, read-out: ALD50
How it was run: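 Four groups of five Swiss albino mice (20–30 g), fasted 24 h beforehand, given compounds orally at graded doses of 0–300 mg/kg. Mortality recorded at each dose level after 24 h to estimate the acute lethal dose (ALD50).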

THP-1 [2] = assay: Cytotoxicity against LPS and IFN-gamma-stimulated human THP1 cells after 24 hrs; format: functional, cell-based; details: THP-1, 24 h
How it was run: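 THP-1 cells, 24-well, in DMEM-F12 with 5% FBS. Compound or DMSO added 15 min before LPS 0.5 µg/mL plus IFN-γ 150 U/mL. After 24 h, LDH release (fraction of Triton-lysed value, OD 490) and MTT were read. EC50 taken from curves of at least three independent experiments; the lower of the two assay values was reported.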

THP-1 [3] = assay: Inhibition of MCP1 release in human THP1 cells after 24 hrs by ELISA; format: functional, cell-based
How it was run: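 THP-1 cells pretreated 15 min with compound, then stimulated with LPS 0.5 µg/mL plus IFN-γ 150 U/mL. After 24 h, MCP-1 (ng/mL) measured in cell-free medium by ELISA.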

SH-SY5Y [4] = assay: Antineurotoxicity in human SH-SY5Y cells assessed as inhibition human THP1 cell supernatant-induced cytotoxicity compound pretreated 24 to 48 hrs to THP1 cells measured after 72 hrs of supernatant addition; format: functional, cell-based
How it was run: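 THP-1 cells in DMEM-F12 with 5% FBS, pretreated 15 min with compound or DMSO, then stimulated with LPS 0.5 µg/mL plus IFN-γ 150 U/mL for 24 or 48 h. Cell-free supernatant transferred to SH-SY5Y cells plated 24 h earlier. After 72 h, viability by LDH release and MTT. IC50 from curves of at least three independent experiments.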

Rattus norvegicus [5] = assay: Antiinflammatory activity in Wistar albino rat acute inflammatory model assessed as inhibition of formalin-induced paw edema at 20 mg/kg, po administered 1 hr before formalin challenge measured after 1 hr by plethysmometer relative to control; format: functional; set-up: scale not given: the % may be the effect or the level left
How it was run: (§1)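 Male Wistar rats, 180–200 g, groups of five. Test compound 20 mg/kg po; 1 h later 0.1 mL 2% formalin injected subplantar into left hind paw under light ether anesthesia. Paw volume by water plethysmometer at 0 and 1, 2, 3, 4 h after formalin. % inhibition = (Vt−V0)control minus (Vt−V0)treated, divided by (Vt−V0)control ×100. Mean ± SEM, ANOVA with Student–Newman–Keuls.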

Rattus norvegicus [6] = assay: Antiinflammatory activity in Wistar albino rat acute inflammatory model assessed as inhibition of formalin-induced paw edema at 20 mg/kg, po administered 1 hr before formalin challenge measured after 2 hrs by plethysmometer relative to control; format: functional; set-up: scale not given: the % may be the effect or the level left; how it was run: as §1
Rattus norvegicus [7] = assay: Antiinflammatory activity in Wistar albino rat acute inflammatory model assessed as inhibition of formalin-induced paw edema at 20 mg/kg, po administered 1 hr before formalin challenge measured after 3 hrs by plethysmometer relative to control; format: functional; set-up: scale not given: the % may be the effect or the level left; how it was run: as §1
Rattus norvegicus [8] = assay: Antiinflammatory activity in Wistar albino rat acute inflammatory model assessed as inhibition of formalin-induced paw edema at 20 mg/kg, po administered 1 hr before formalin challenge measured after 4 hrs by plethysmometer relative to control; format: functional; set-up: scale not given: the % may be the effect or the level left; how it was run: as §1
Rattus norvegicus [9] = assay: Antiinflammatory activity in Wistar albino rat sub-acute inflammatory model assessed as inhibition of formalin-induced paw edema at 20 mg/kg, po administered daily for 7 days by plethysmometer relative to control; format: functional; details: 168 h
How it was run: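 Rats dosed orally at 20 mg/kg daily for 7 consecutive days. 0.1 mL 2% formalin given subplantar in left hind paw under light ether 1 h after the first oral dose, with a second injection on day 3. Paw edema weight (g) measured on day 8. % inhibition = (control − treated)/control ×100. Groups of five.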

Rattus norvegicus [10] = assay: Antiinflammatory activity in Wistar albino rat sub-acute inflammatory model assessed as inhibition of turpentine oil-induced granuloma pouch exudate volume at 20 mg/kg, po 1 hr before turpentine oil challenge for 7 days assessed measured on day 8; format: functional
How it was run: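 Male rats 120–150 g, five per group. Subcutaneous dorsal pouch made under ether with 2 mL air, then 0.5 mL turpentine oil injected. Compound 20 mg/kg po 1 h before turpentine, then daily for seven days. On day 8 exudate drawn by syringe under anesthesia and volume measured. % inhibition = (Vcontrol − Vtreated)/Vcontrol ×100.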

Rattus norvegicus [11] = assay: Antiinflammatory activity in po dosed Wistar albino rat acute inflammatory model assessed as inhibition of formalin-induced paw edema administered 1 hr before formalin challenge measured after 3 hrs by plethysmometer; format: functional
How it was run: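 Rats dosed orally at 5, 10, 20, 40 and 50 mg/kg body weight. Edema volume inhibition measured 3 h after subplantar formalin (2%, 0.1 mL), and ED50 determined from these doses.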

HL-60 = assay: Inhibition of phagocyte respiratory burst in human HL60 cells after 6 to 7 days by luminol-induced chemiluminescence; format: functional, cell-based
How it was run: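 HL-60 cells differentiated 6–7 days in DMEM-F12 with 10% FBS and 1.3% DMSO, washed into serum-free, phenol red-free medium, then held 30 min at 37 °C before compound or DMSO was added. Luminol injected, 7.5 min baseline recorded, then FMLP injected (final 1 µM; luminol 5 mM; DMSO 0.5%). Chemiluminescence recorded 30 min at 37 °C; read-out was area under the curve.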

SH-SY5Y [12] = assay: Neuroprotective activity in human SH-SY5Y cells assessed as inhibition of LPS, IFN-gamma-stimulated THP1 cellular supernatant-induced cytotoxicity after 72 hrs by LDH assay; format: functional, cell-based
How it was run: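 SH-SY5Y cells plated 24 h, then medium replaced with supernatant from THP-1 cells stimulated with LPS + IFN-γ for 48 h. Compound added directly to the SH-SY5Y cells at the time of transfer. Cell death measured by LDH release after 72 h; 4–6 independent experiments.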

SH-SY5Y [13] = assay: Neuroprotective activity in human SH-SY5Y cells assessed as inhibition of H2O2-induced cytotoxicity after 72 hrs by LDH assay; format: functional, cell-based
How it was run: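 SH-SY5Y cells plated in DMEM-F12 with 5% FBS. After 24 h, medium replaced with medium containing H2O2 (500 µM in methods, 250 µM in figure legend), and compound added directly at that time. Cell death measured by LDH release 72 h later.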

[14] = molecular target: T1, Prostaglandin G/H synthase 1 (Ovis aries) (UniProt P05979); assay: Inhibition of ovine COX1 at 10 uM
T1 sequence (whole entry): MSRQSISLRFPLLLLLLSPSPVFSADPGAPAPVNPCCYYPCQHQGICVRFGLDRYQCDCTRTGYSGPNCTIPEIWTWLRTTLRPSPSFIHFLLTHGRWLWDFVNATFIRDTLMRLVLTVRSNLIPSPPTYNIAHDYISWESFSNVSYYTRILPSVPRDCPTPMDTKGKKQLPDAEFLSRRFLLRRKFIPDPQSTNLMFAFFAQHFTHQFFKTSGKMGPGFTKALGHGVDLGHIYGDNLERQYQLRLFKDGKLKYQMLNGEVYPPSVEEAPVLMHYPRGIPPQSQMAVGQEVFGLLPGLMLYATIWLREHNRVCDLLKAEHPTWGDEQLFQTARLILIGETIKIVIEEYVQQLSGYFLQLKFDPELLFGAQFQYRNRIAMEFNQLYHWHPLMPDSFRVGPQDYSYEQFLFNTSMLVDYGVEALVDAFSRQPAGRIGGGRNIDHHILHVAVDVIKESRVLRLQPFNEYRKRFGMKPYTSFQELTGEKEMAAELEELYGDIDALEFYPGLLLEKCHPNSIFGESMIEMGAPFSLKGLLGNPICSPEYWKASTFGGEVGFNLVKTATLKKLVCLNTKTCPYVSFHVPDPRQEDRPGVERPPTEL
How it was run: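 Kit assay with ovine COX-1, run per manufacturer's protocol. Read-out was percent inhibition of prostaglandin production, with compound at 10 µM and three experiments.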

Rattus norvegicus [15] = assay: Gastrointestinal toxicity in Wistar albino rat assessed as hyperemia at 100 mg/kg/day, po administered twice daily for 3 days; format: organism-based; set-up: route oral; details: in vivo, 72 h
How it was run: (§2)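 Male rats 180–200 g, groups of five, fasted 12 h with water available. Compounds given orally as two equal doses at 0 and 12 h, 100 mg/kg per day, for three successive days; vehicle control 1% gum acacia. Rats killed 6 h after last dose. Stomach opened along greater curvature, washed with cold saline and inspected under 3× lens for hyperemia, hemorrhage, erosions or ulcers.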

Rattus norvegicus [16] = assay: Gastrointestinal toxicity in Wistar albino rat assessed as ulceration at 100 mg/kg/day, po administered twice daily for 3 days; format: organism-based; set-up: route oral; details: in vivo, 72 h; how it was run: as §2
[17] = molecular target: T2, Prostaglandin G/H synthase 2 (Homo sapiens) (UniProt P35354); details: at 10 µM
T2 sequence (whole entry): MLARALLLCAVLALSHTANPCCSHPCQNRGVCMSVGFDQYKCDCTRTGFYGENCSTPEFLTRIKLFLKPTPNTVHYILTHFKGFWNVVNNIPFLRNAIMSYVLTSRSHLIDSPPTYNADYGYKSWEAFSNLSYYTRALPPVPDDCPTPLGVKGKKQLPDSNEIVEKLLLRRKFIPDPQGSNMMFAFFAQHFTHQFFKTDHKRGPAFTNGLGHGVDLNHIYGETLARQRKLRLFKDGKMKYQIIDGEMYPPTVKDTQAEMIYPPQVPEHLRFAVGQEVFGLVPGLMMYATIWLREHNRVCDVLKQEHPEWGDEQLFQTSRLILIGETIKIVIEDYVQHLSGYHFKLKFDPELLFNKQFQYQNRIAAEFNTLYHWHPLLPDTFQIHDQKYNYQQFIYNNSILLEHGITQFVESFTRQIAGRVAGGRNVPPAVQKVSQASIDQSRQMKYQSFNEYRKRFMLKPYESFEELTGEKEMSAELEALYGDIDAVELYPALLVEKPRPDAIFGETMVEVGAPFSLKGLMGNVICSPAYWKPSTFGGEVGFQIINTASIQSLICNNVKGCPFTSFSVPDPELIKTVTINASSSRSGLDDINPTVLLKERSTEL

For O=C1S/C(=C\c2cn(-c3ccccc3)nc2-c2ccccc2)C(=O)N1Cc1ccccc1, the LD50 at 24 h [1] was greater than 300 mg/kg, the pEC50 (THP-1 [2]) was less than 4.00 and the inhibition (THP-1 [3]) was “inactive”.
In the case of O=C1S/C(=C\c2cn(-c3ccccc3)nc2-c2ccccc2)C(=O)N1Cc1ccc(Cl)cc1, the LD50 at 24 h [1] was greater than 300 mg/kg, the pEC50 (THP-1 [2]) was 4.30 and the inhibition (THP-1 [3]) was “inactive”. The pIC50 (SH-SY5Y [4]) was 4.10.
In the case of O=C1NC(=O)/C(=C/c2cn(-c3ccccc3)nc2-c2ccccc2)S1, the Activity (Rattus norvegicus [5]) was 35%, the Activity (Rattus norvegicus [6]) was 38% and the Activity (Rattus norvegicus [7]) was 43%. For the same compound, the Activity (Rattus norvegicus [8]) was 43%, the inhibition in vivo at 20 mg/kg (Rattus norvegicus [9]) was 53% and the inhibition in vivo at 20 mg/kg (Rattus norvegicus [10]) was 53%. It also gave an LD50 at 24 h [1] greater than 300 mg/kg, an ED50 (Rattus norvegicus [11]) of 21.3 mg/kg and a pEC50 (THP-1 [2]) of 4.30. The inhibition (THP-1 [3]) was “inactive” and the pIC50 (HL-60) was 5.10.
In the case of O=C1S/C(=C\c2cn(-c3ccccc3)nc2-c2ccccc2)C(=O)N1Cc1cccc(Br)c1, the LD50 at 24 h [1] was greater than 300 mg/kg, the pEC50 (THP-1 [2]) was less than 4.00 and the inhibition (THP-1 [3]) was “inactive”.
For CCCN1C(=O)S/C(=C\c2cn(-c3ccccc3)nc2-c2ccc(Cl)cc2)C1=O, the LD50 at 24 h [1] was greater than 300 mg/kg, the pEC50 (THP-1 [2]) was less than 4.00 and the inhibition (THP-1 [3]) was “inactive”.
For C=CCN1C(=O)S/C(=C\c2cn(-c3ccccc3)nc2-c2ccc(Cl)cc2)C1=O, the inhibition (SH-SY5Y [12]) was “inactive”, the inhibition (SH-SY5Y [13]) was “inactive” and the inhibition [14] was 26.5%. For the same compound, the Activity (Rattus norvegicus [5]) was 53%, the Activity (Rattus norvegicus [6]) was 63% and the Activity (Rattus norvegicus [7]) was 72%. The Activity (Rattus norvegicus [8]) was 66%, the inhibition in vivo at 20 mg/kg (Rattus norvegicus [9]) was 47% and the inhibition in vivo at 20 mg/kg (Rattus norvegicus [10]) was 50%. The Activity (Rattus norvegicus [15]) was “Non-toxic”, the Activity (Rattus norvegicus [16]) was 0% and the LD50 at 24 h [1] was greater than 300 mg/kg. For the same compound, the ED50 (Rattus norvegicus [11]) was 15.4 mg/kg, the pEC50 (THP-1 [2]) was 3.92 and the inhibition (THP-1 [3]) was “inactive”. The pIC50 (SH-SY5Y [4]) was 5.00 and the inhibition [17] was 13.6%.
In the case of COc1ccc2c(c1)c(CC(=O)O)c(C)n2C(=O)c1ccc(Cl)cc1 [INDOMETHACIN], the Activity (Rattus norvegicus [16]) was 100%.
